# Measured values from ChEMBL document CHEMBL4138161, “Discovery of simplified sampangine derivatives as novel fungal biofilm inhibitors” (Eur J Med Chem, 2018).
# System: Candida albicans
# Test: Antifungal activity against Candida albicans SC5314 after 24 hrs by spectrophotometric analysis
# Format: functional
# Settings: SC5314, 24 h
# Procedure, shortened: (§1)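 Broth microdilution in RPMI 1640, inoculum 5×10^3 CFU/mL, compounds from 6.4 mg/mL DMSO stocks, 35 ℃ for 24 h. Growth read as OD600; MIC80 taken as lowest concentration giving 80% growth inhibition. Triplicate.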
row,SMILES,MIC80
1,Cc1ccnc2c1C(=O)c1sccc1C2=O,16 µg/mL
2,Cc1ccnc2c1C(=O)c1ccn(C)c1C2=O,> 64 µg/mL
3,O=C1c2cc([N+](=O)[O-])sc2C(=O)c2c(-c3ccccc3[N+](=O)[O-])ccnc21,16 µg/mL
4,CCOC(=O)c1ccnc2c1C(=O)c1sc([N+](=O)[O-])cc1C2=O,2 µg/mL
5,Cc1ccnc2c1[C@H](O)c1sc([N+](=O)[O-])cc1[C@@H]2O (relative stereo),2 µg/mL
6,O=C1c2cc([N+](=O)[O-])sc2C(=O)c2c(-c3ccccc3)ccnc21,8 µg/mL
7,Cc1ccnc2c1C(=O)c1scc([N+](=O)[O-])c1C2=O,4 µg/mL
8,O=Cc1ccnc2c1C(=O)c1sc([N+](=O)[O-])cc1C2=O,4 µg/mL
9,CCc1cnc2c(c1)C(=O)c1sc([N+](=O)[O-])cc1C2=O,0.5 µg/mL
10,COc1ccccc1-c1ccnc2c1C(=O)c1sc([N+](=O)[O-])cc1C2=O,16 µg/mL
11,CC(C)(C)c1cnc2c(c1)C(=O)c1sc([N+](=O)[O-])cc1C2=O,2 µg/mL
12,O=C1c2cc([N+](=O)[O-])sc2C(=O)c2c(C3CCNCC3)ccnc21,> 64 µg/mL
13,O=C1c2ccccc2-c2nccc3ccnc1c23 [SAMPANGINE],0.5 µg/mL
14,CC(c1ccccc1)c1ccnc2c1C(=O)c1sc([N+](=O)[O-])cc1C2=O (stereo not given),4 µg/mL
15,Cc1ccnc2cc3cc([N+](=O)[O-])sc3cc12,> 64 µg/mL

# System: Candida parapsilosis
# Test: Antifungal activity against Candida parapsilosis 22019 after 24 hrs by spectrophotometric analysis
# Format: functional
# Settings: Lodderomyces parapsilosis, 22019, 24 h
# Procedure, shortened: as §1
row,SMILES,MIC80
1,Cc1ccnc2c1C(=O)c1sccc1C2=O,> 64 µg/mL
2,Cc1ccnc2c1C(=O)c1ccn(C)c1C2=O,> 64 µg/mL
3,O=C1c2cc([N+](=O)[O-])sc2C(=O)c2c(-c3ccccc3[N+](=O)[O-])ccnc21,> 64 µg/mL
4,CCOC(=O)c1ccnc2c1C(=O)c1sc([N+](=O)[O-])cc1C2=O,4 µg/mL
5,Cc1ccnc2c1[C@H](O)c1sc([N+](=O)[O-])cc1[C@@H]2O (relative stereo),8 µg/mL
6,O=C1c2cc([N+](=O)[O-])sc2C(=O)c2c(-c3ccccc3)ccnc21,8 µg/mL
7,Cc1ccnc2c1C(=O)c1scc([N+](=O)[O-])c1C2=O,> 64 µg/mL
8,O=Cc1ccnc2c1C(=O)c1sc([N+](=O)[O-])cc1C2=O,8 µg/mL
9,CCc1cnc2c(c1)C(=O)c1sc([N+](=O)[O-])cc1C2=O,1 µg/mL
10,COc1ccccc1-c1ccnc2c1C(=O)c1sc([N+](=O)[O-])cc1C2=O,16 µg/mL
11,CC(C)(C)c1cnc2c(c1)C(=O)c1sc([N+](=O)[O-])cc1C2=O,4 µg/mL
12,O=C1c2cc([N+](=O)[O-])sc2C(=O)c2c(C3CCNCC3)ccnc21,> 64 µg/mL
13,O=C1c2ccccc2-c2nccc3ccnc1c23 [SAMPANGINE],4 µg/mL
14,CC(c1ccccc1)c1ccnc2c1C(=O)c1sc([N+](=O)[O-])cc1C2=O (stereo not given),4 µg/mL
15,Cc1ccnc2cc3cc([N+](=O)[O-])sc3cc12,> 64 µg/mL

# System: Nakaseomyces glabratus
# Test: Antifungal activity against Candida glabrata 537 after 24 hrs by spectrophotometric analysis
# Format: functional
# Settings: Nakaseomyces glabratus, 537, 24 h
# Procedure, shortened: as §1
row,SMILES,MIC80
1,Cc1ccnc2c1C(=O)c1sccc1C2=O,8 µg/mL
2,Cc1ccnc2c1C(=O)c1ccn(C)c1C2=O,> 64 µg/mL
3,O=C1c2cc([N+](=O)[O-])sc2C(=O)c2c(-c3ccccc3[N+](=O)[O-])ccnc21,> 64 µg/mL
4,CCOC(=O)c1ccnc2c1C(=O)c1sc([N+](=O)[O-])cc1C2=O,4 µg/mL
5,Cc1ccnc2c1[C@H](O)c1sc([N+](=O)[O-])cc1[C@@H]2O (relative stereo),2 µg/mL
6,O=C1c2cc([N+](=O)[O-])sc2C(=O)c2c(-c3ccccc3)ccnc21,16 µg/mL
7,Cc1ccnc2c1C(=O)c1scc([N+](=O)[O-])c1C2=O,4 µg/mL
8,O=Cc1ccnc2c1C(=O)c1sc([N+](=O)[O-])cc1C2=O,0.125 µg/mL
9,CCc1cnc2c(c1)C(=O)c1sc([N+](=O)[O-])cc1C2=O,1 µg/mL
10,COc1ccccc1-c1ccnc2c1C(=O)c1sc([N+](=O)[O-])cc1C2=O,> 64 µg/mL
11,CC(C)(C)c1cnc2c(c1)C(=O)c1sc([N+](=O)[O-])cc1C2=O,4 µg/mL
12,O=C1c2cc([N+](=O)[O-])sc2C(=O)c2c(C3CCNCC3)ccnc21,> 64 µg/mL
13,O=C1c2ccccc2-c2nccc3ccnc1c23 [SAMPANGINE],16 µg/mL
14,CC(c1ccccc1)c1ccnc2c1C(=O)c1sc([N+](=O)[O-])cc1C2=O (stereo not given),8 µg/mL
15,Cc1ccnc2cc3cc([N+](=O)[O-])sc3cc12,16 µg/mL

# System: Cryptococcus neoformans
# Test: Antifungal activity against Cryptococcus neoformans 32609 after 24 hrs by spectrophotometric analysis
# Format: functional
# Settings: Cryptococcus neoformans, 32609, 24 h
# Procedure, shortened: as §1
row,SMILES,MIC80
1,Cc1ccnc2c1C(=O)c1sccc1C2=O,16 µg/mL
2,Cc1ccnc2c1C(=O)c1ccn(C)c1C2=O,> 64 µg/mL
3,O=C1c2cc([N+](=O)[O-])sc2C(=O)c2c(-c3ccccc3[N+](=O)[O-])ccnc21,4 µg/mL
4,CCOC(=O)c1ccnc2c1C(=O)c1sc([N+](=O)[O-])cc1C2=O,4 µg/mL
5,Cc1ccnc2c1[C@H](O)c1sc([N+](=O)[O-])cc1[C@@H]2O (relative stereo),4 µg/mL
6,O=C1c2cc([N+](=O)[O-])sc2C(=O)c2c(-c3ccccc3)ccnc21,4 µg/mL
7,Cc1ccnc2c1C(=O)c1scc([N+](=O)[O-])c1C2=O,4 µg/mL
8,O=Cc1ccnc2c1C(=O)c1sc([N+](=O)[O-])cc1C2=O,8 µg/mL
9,CCc1cnc2c(c1)C(=O)c1sc([N+](=O)[O-])cc1C2=O,0.25 µg/mL
10,COc1ccccc1-c1ccnc2c1C(=O)c1sc([N+](=O)[O-])cc1C2=O,8 µg/mL
11,CC(C)(C)c1cnc2c(c1)C(=O)c1sc([N+](=O)[O-])cc1C2=O,1 µg/mL
12,O=C1c2cc([N+](=O)[O-])sc2C(=O)c2c(C3CCNCC3)ccnc21,32 µg/mL
13,O=C1c2ccccc2-c2nccc3ccnc1c23 [SAMPANGINE],2 µg/mL
14,CC(c1ccccc1)c1ccnc2c1C(=O)c1sc([N+](=O)[O-])cc1C2=O (stereo not given),0.5 µg/mL
15,Cc1ccnc2cc3cc([N+](=O)[O-])sc3cc12,> 64 µg/mL

# System: Aspergillus fumigatus
# Test: Antifungal activity against Aspergillus fumigatus 07544 after 24 hrs by spectrophotometric analysis
# Format: functional
# Settings: Aspergillus fumigatus, 07544, 24 h
# Procedure, shortened: as §1
row,SMILES,MIC80
1,Cc1ccnc2c1C(=O)c1sccc1C2=O,16 µg/mL
2,Cc1ccnc2c1C(=O)c1ccn(C)c1C2=O,> 64 µg/mL
3,O=C1c2cc([N+](=O)[O-])sc2C(=O)c2c(-c3ccccc3[N+](=O)[O-])ccnc21,64 µg/mL
4,CCOC(=O)c1ccnc2c1C(=O)c1sc([N+](=O)[O-])cc1C2=O,8 µg/mL
5,Cc1ccnc2c1[C@H](O)c1sc([N+](=O)[O-])cc1[C@@H]2O (relative stereo),16 µg/mL
6,O=C1c2cc([N+](=O)[O-])sc2C(=O)c2c(-c3ccccc3)ccnc21,32 µg/mL
7,Cc1ccnc2c1C(=O)c1scc([N+](=O)[O-])c1C2=O,> 64 µg/mL
8,O=Cc1ccnc2c1C(=O)c1sc([N+](=O)[O-])cc1C2=O,16 µg/mL
9,CCc1cnc2c(c1)C(=O)c1sc([N+](=O)[O-])cc1C2=O,2 µg/mL
10,COc1ccccc1-c1ccnc2c1C(=O)c1sc([N+](=O)[O-])cc1C2=O,16 µg/mL
11,CC(C)(C)c1cnc2c(c1)C(=O)c1sc([N+](=O)[O-])cc1C2=O,4 µg/mL
12,O=C1c2cc([N+](=O)[O-])sc2C(=O)c2c(C3CCNCC3)ccnc21,> 64 µg/mL
13,O=C1c2ccccc2-c2nccc3ccnc1c23 [SAMPANGINE],16 µg/mL
14,CC(c1ccccc1)c1ccnc2c1C(=O)c1sc([N+](=O)[O-])cc1C2=O (stereo not given),4 µg/mL
15,Cc1ccnc2cc3cc([N+](=O)[O-])sc3cc12,> 64 µg/mL

# System: Trichophyton rubrum
# Test: Antifungal activity against Trichophyton rubrum Cmccftla after 24 hrs by spectrophotometric analysis
# Format: functional
# Settings: not given
# Procedure, shortened: as §1
row,SMILES,MIC80
1,Cc1ccnc2c1C(=O)c1sccc1C2=O,4 µg/mL
2,Cc1ccnc2c1C(=O)c1ccn(C)c1C2=O,> 64 µg/mL
3,O=C1c2cc([N+](=O)[O-])sc2C(=O)c2c(-c3ccccc3[N+](=O)[O-])ccnc21,16 µg/mL
4,CCOC(=O)c1ccnc2c1C(=O)c1sc([N+](=O)[O-])cc1C2=O,1 µg/mL
5,Cc1ccnc2c1[C@H](O)c1sc([N+](=O)[O-])cc1[C@@H]2O (relative stereo),2 µg/mL
6,O=C1c2cc([N+](=O)[O-])sc2C(=O)c2c(-c3ccccc3)ccnc21,8 µg/mL
7,Cc1ccnc2c1C(=O)c1scc([N+](=O)[O-])c1C2=O,4 µg/mL
8,O=Cc1ccnc2c1C(=O)c1sc([N+](=O)[O-])cc1C2=O,1 µg/mL
9,CCc1cnc2c(c1)C(=O)c1sc([N+](=O)[O-])cc1C2=O,0.5 µg/mL
10,COc1ccccc1-c1ccnc2c1C(=O)c1sc([N+](=O)[O-])cc1C2=O,16 µg/mL
11,CC(C)(C)c1cnc2c(c1)C(=O)c1sc([N+](=O)[O-])cc1C2=O,1 µg/mL
12,O=C1c2cc([N+](=O)[O-])sc2C(=O)c2c(C3CCNCC3)ccnc21,> 64 µg/mL
13,O=C1c2ccccc2-c2nccc3ccnc1c23 [SAMPANGINE],16 µg/mL
14,CC(c1ccccc1)c1ccnc2c1C(=O)c1sc([N+](=O)[O-])cc1C2=O (stereo not given),1 µg/mL
15,Cc1ccnc2cc3cc([N+](=O)[O-])sc3cc12,4 µg/mL

# System: Nannizzia gypsea
# Test: Antifungal activity against Microsporum gypseum Cmccfmza after 24 hrs by spectrophotometric analysis
# Format: functional
# Settings: not given
# Procedure, shortened: as §1
row,SMILES,MIC80
1,Cc1ccnc2c1C(=O)c1sccc1C2=O,> 64 µg/mL
2,Cc1ccnc2c1C(=O)c1ccn(C)c1C2=O,> 64 µg/mL
3,O=C1c2cc([N+](=O)[O-])sc2C(=O)c2c(-c3ccccc3[N+](=O)[O-])ccnc21,8 µg/mL
4,CCOC(=O)c1ccnc2c1C(=O)c1sc([N+](=O)[O-])cc1C2=O,4 µg/mL
5,Cc1ccnc2c1[C@H](O)c1sc([N+](=O)[O-])cc1[C@@H]2O (relative stereo),8 µg/mL
6,O=C1c2cc([N+](=O)[O-])sc2C(=O)c2c(-c3ccccc3)ccnc21,4 µg/mL
7,Cc1ccnc2c1C(=O)c1scc([N+](=O)[O-])c1C2=O,8 µg/mL
8,O=Cc1ccnc2c1C(=O)c1sc([N+](=O)[O-])cc1C2=O,2 µg/mL
9,CCc1cnc2c(c1)C(=O)c1sc([N+](=O)[O-])cc1C2=O,0.25 µg/mL
10,COc1ccccc1-c1ccnc2c1C(=O)c1sc([N+](=O)[O-])cc1C2=O,16 µg/mL
11,CC(C)(C)c1cnc2c(c1)C(=O)c1sc([N+](=O)[O-])cc1C2=O,1 µg/mL
12,O=C1c2cc([N+](=O)[O-])sc2C(=O)c2c(C3CCNCC3)ccnc21,64 µg/mL
13,O=C1c2ccccc2-c2nccc3ccnc1c23 [SAMPANGINE],> 64 µg/mL
14,CC(c1ccccc1)c1ccnc2c1C(=O)c1sc([N+](=O)[O-])cc1C2=O (stereo not given),1 µg/mL
15,Cc1ccnc2cc3cc([N+](=O)[O-])sc3cc12,> 64 µg/mL
